Screening results from PubChem.
MT stabilizer = microtubule stabilization, imaging screen; HeLa tubulin immunostaining HCS, 24 h; share of cells brighter than vehicle mean+2SD; % tubulin-high responders, % at 10 µM; 200,000 tested, 0.83% active; AID 2205;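 active = plate Z-score above 3 for both tubulin-high and condensed-nucleus cell shares, with cell loss under 80%, at 10 µM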;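 also: anti alpha tubulin signal scored within the nucleus-defined area of each cell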
NPY-Y1 antag = antagonists of human neuropeptide Y receptor Y1 | P25929 | AID 1040 | inhibition, % at 3.6 µM | HEK293-CNG Y1 cells, membrane potential fluorescence; NPY at EC95, then isoproterenol | 200,000 tested, 1% active;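 active = inhibition above the campaign mean inhibition of all tested compounds plus 3 SD, cut at about 20% in these data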;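 also: 0% = DMSO wells given NPY plus isoproterenol and 100% = isoproterenol alone without NPY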
Target sequence (P25929 whole entry, looked up): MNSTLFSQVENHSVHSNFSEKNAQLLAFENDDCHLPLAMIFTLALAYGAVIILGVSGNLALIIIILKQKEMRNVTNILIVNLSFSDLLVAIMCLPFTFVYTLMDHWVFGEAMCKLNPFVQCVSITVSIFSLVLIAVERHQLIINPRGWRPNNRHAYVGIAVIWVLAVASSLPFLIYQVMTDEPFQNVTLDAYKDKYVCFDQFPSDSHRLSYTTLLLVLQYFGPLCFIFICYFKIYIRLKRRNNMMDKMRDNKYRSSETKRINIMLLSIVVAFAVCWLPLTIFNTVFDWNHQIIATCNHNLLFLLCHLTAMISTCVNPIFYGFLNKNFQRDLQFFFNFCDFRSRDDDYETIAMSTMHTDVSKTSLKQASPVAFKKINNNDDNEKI
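Assay system: HEK293 cells with Y1 receptor plus CNG channel | Probe or stimulus: NPY (25 nM), isoproterenol (1 µM), Ro 20-1724 (25 µM) | Timing: Compound incubation 1 h at room temperature, readout 45 min post-stimulation | Measured by: Membrane-potential fluorescent dye readout | Benchmarks: High control isoproterenol alone, low control NPY with isoproterenol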
b-catenin transl = alters nuclear translocation of beta-catenin in HeLa cells; 190,000 tested, 0.3% active; immunofluorescence imaging; AID 1665; nuclear translocation activity, % at 5 µM;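 active = nuclear translocation activity above 50% at 5 µM, with a well cell count of 50 or more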;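 also: per-cell ratio of nuclear to cytoplasmic median beta-catenin stain intensity; plate controls were DMSO negative control for no effect and GSK-3 inhibitor IX positive control for full effect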
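Assay system: human HeLa cells, native beta-catenin; doses: 5 µM primary, 0.02–20 µM confirmation; incubation: compound treatment 24 h, 37°C, 5% CO2; technique: fluorescence imaging of beta-catenin antibody stain plus DAPI; measure: % activation, nuclear-to-cytoplasmic median beta-catenin signal ratio per cell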
NPY-Y1 PAM-ag = human NPY-Y1 potentiation or agonism, primary screen | activation, % at 3.6 µM | NPY-Y1 expressing cells, potentiator/agonist activation | 220,000 tested, 0.37% active | P25929; in the data active = activation above about 33%, passing the limit was not always enough;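 also: cells stimulated with NPY at EC10 then isoproterenol at EC100; 0% = low agonist plus stimulus and 100% = saturating agonist plus stimulus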
NPY2 pot ag = human NPY-Y2 potentiation or agonism, primary screen | P49146 | cells expressing NPY-Y2, potentiator/agonist read-out | activation, % at 3.6 µM | 220,000 tested, 0.45% active | AID 1359; in the data active = activation above about 27%;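 also: cells stimulated with NPY near EC25 plus isoproterenol at EC100; 0% = vehicle plus submaximal agonist and 100% = vehicle plus saturating agonist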
NPY-Y2 antag = NPY-Y2 (human) receptor antagonism | inhibition, % at 2.7 µM | 140,000 tested, 0.99% active | AID 793 | NPY-Y2 expressing cells, antagonist mode; in the data active = inhibition above about 17%;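 also: 0% = vehicle with agonist challenge and 100% = reference antagonist with challenge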
* marks the source's active call; other numbers are inactive results. An excerpt weighted towards active compounds, which were near 2.6% of everything screened.

For Cc1ccc(CNCC(O)(c2ccccc2)c2ccc(F)cc2)cc1 (centres undefined) the results were MT stabilizer 1, NPY-Y1 antag 11, NPY-Y1 PAM-ag -28, NPY2 pot ag -23 and NPY-Y2 antag 8.
For CCC/C=C(\CCC)C(NS(=O)(=O)c1cccc2cccnc12)c1ccc(C(=O)OC)cc1 (centres undefined) the results were MT stabilizer 3, NPY-Y1 antag -1, NPY-Y1 PAM-ag -34, NPY2 pot ag 6 and NPY-Y2 antag 4.
For Cc1cccc(OCC(O)Cn2c(=N)n(Cc3ccccc3)c3ccccc32)c1 (centres undefined) the results were b-catenin transl -3, NPY-Y1 PAM-ag -29 and NPY2 pot ag -43.
O=C(N/N=C/c1ccc(Cl)cc1)c1cc2c(s1)-c1ccccc1CC2 was read as MT stabilizer 35*, NPY-Y1 antag 3, b-catenin transl -3, NPY-Y1 PAM-ag 3, NPY2 pot ag -14 and NPY-Y2 antag -1.
For O=C(CN1CCOCC1)Nc1nc2ccc(Br)cc2s1 the results were MT stabilizer 3, NPY-Y1 antag -1, b-catenin transl -1, NPY-Y1 PAM-ag 4, NPY2 pot ag 4 and NPY-Y2 antag 1.
Screening Cc1ccc(F)cc1NC(=O)C1CC(=O)N(CCc2ccccc2)C1 (centres undefined) returned MT stabilizer 5, NPY-Y1 antag 5, b-catenin transl -5, NPY-Y1 PAM-ag 16 and NPY2 pot ag 0.
`CCC(C)(C)NC(=O)C(c1ccc(C)o1)N(Cc1cccs1)C(=O)Cn1nnc2ccccc21` (centres undefined) gave MT stabilizer 3, NPY-Y1 antag 70*, b-catenin transl 1, NPY-Y1 PAM-ag -131, NPY2 pot ag -36 and NPY-Y2 antag 50*.
CCN(CC)C(=O)C[n+]1cccc(C(N)=O)c1 was read as MT stabilizer 5, NPY-Y1 antag 4, b-catenin transl -1, NPY-Y1 PAM-ag 6, NPY2 pot ag 7 and NPY-Y2 antag 1.
Screening Cc1ccc(CSCCNS(C)(=O)=O)cc1 returned MT stabilizer 2, NPY-Y1 antag 13, NPY-Y1 PAM-ag 7, NPY2 pot ag 2 and NPY-Y2 antag 0.
For Cn1c2c(c(=O)[nH]c1=O)C(c1cccc(O)c1)C1=C(N2)c2ccccc2C1=O (centres undefined) the results were MT stabilizer 20*, NPY-Y1 antag 4, b-catenin transl 3, NPY-Y1 PAM-ag 17 and NPY2 pot ag 6.
For Cc1ccc(SCc2[nH]nc3c2C(c2ccco2)C(C#N)=C(N)O3)cc1 (centres undefined) the results were MT stabilizer 4, NPY-Y1 antag 106*, b-catenin transl 0, NPY-Y1 PAM-ag -25, NPY2 pot ag -15 and NPY-Y2 antag 127*.
For O=C1NC2c3ccccc3C(=O)N2c2c1cnn2-c1ccccc1 (centres undefined) the results were MT stabilizer 11*, NPY-Y1 antag -1, b-catenin transl -2, NPY-Y1 PAM-ag 0, NPY2 pot ag 8 and NPY-Y2 antag 8.
For COC(=O)c1ccc(Oc2cc(C)nc(Cl)n2)cc1 the results were MT stabilizer 3, NPY-Y1 antag 2, b-catenin transl 0, NPY-Y1 PAM-ag -7 and NPY2 pot ag -12.
`O=C(O)CCC(=O)Nc1nc(-c2ccccc2)cs1` gave MT stabilizer 3, NPY-Y1 antag 12, b-catenin transl 0, NPY-Y1 PAM-ag -41, NPY2 pot ag -14 and NPY-Y2 antag 22*.
CC(=O)N1C(=O)N(C(C)=O)C2C1N(C)C(=O)N2C(C)=O (centres undefined) was read as MT stabilizer 1, NPY-Y1 antag -4, b-catenin transl 2, NPY-Y1 PAM-ag 1 and NPY2 pot ag 1.
`O=C(N/N=C/c1ccccn1)c1cc(-c2ccncc2)nc2ccccc12` gave MT stabilizer 12, NPY-Y1 antag 1, b-catenin transl 6, NPY-Y1 PAM-ag -18, NPY2 pot ag -1 and NPY-Y2 antag 5.
Screening CN1C=CC=C/C1=C1\SC(=S)N(C2CCCCC2)C1=O returned MT stabilizer 6, NPY-Y1 antag -10, b-catenin transl -4, NPY-Y1 PAM-ag 114*, NPY2 pot ag 106* and NPY-Y2 antag -2.
Screening COc1ccc(-c2nc[nH]c2[N+](=O)[O-])cc1 returned MT stabilizer 3, NPY-Y1 antag -2, b-catenin transl -4, NPY-Y1 PAM-ag 9 and NPY2 pot ag 1.
O=C(O)C1CC1c1ccc(Br)cc1 (centres undefined) was read as MT stabilizer 4, NPY-Y1 antag 31*, b-catenin transl -6, NPY-Y1 PAM-ag -42, NPY2 pot ag -35 and NPY-Y2 antag 15.
Screening O=C(NCc1cccnc1)/C(=C\c1ccc(-c2ccc(Br)cc2)o1)S(=O)(=O)c1ccccc1 returned MT stabilizer 47*, NPY-Y1 antag 12, b-catenin transl 3, NPY-Y1 PAM-ag -57, NPY2 pot ag -24 and NPY-Y2 antag 7.
For O=C(CCn1c(=O)oc2ccccc21)Nc1ccc2c(c1)OCCO2 the results were b-catenin transl 2.
`Cc1nnc(C)n1/N=C/c1ccc(-c2ccccc2)cc1` gave MT stabilizer 2, NPY-Y1 antag 5, b-catenin transl -2, NPY-Y1 PAM-ag 13, NPY2 pot ag -23 and NPY-Y2 antag -2.
For CC(C)=CCN1CCN(Cc2cc(F)ccc2-n2nc(C)cc2C)CC1CCO (centres undefined) the results were MT stabilizer 2, NPY-Y1 antag 17, b-catenin transl 1, NPY-Y1 PAM-ag -15 and NPY2 pot ag -12.
For Cc1ccc(C(=O)Nc2cccc(C(F)(F)F)c2)cc1NC(=O)c1csc(-c2ccncc2)n1 the results were b-catenin transl 70*.
`COc1ccc(/C=N/NC(=O)c2ccc3ccccc3c2)cc1OS(=O)(=O)c1ccc(NC(C)=O)cc1` gave MT stabilizer 4, NPY-Y1 antag 14, b-catenin transl 109*, NPY-Y1 PAM-ag -43, NPY2 pot ag -43 and NPY-Y2 antag 12.
`COc1ccccc1N1CCN(CC(O)COc2ccc3c(c2)OCO3)CC1` (centres undefined) gave MT stabilizer 2, NPY-Y1 antag 0, b-catenin transl 3, NPY-Y1 PAM-ag -8 and NPY2 pot ag -8.
NCCCC[C@@H](C(=O)N1CCNCC1)n1cc([C@@H](N)CO)nn1 was read as MT stabilizer 4, NPY-Y1 antag -3, b-catenin transl -3, NPY-Y1 PAM-ag -4 and NPY2 pot ag -7.
c1ccc(C2c3c(ccc4ccccc34)Oc3ncn4nc(-c5ccco5)nc4c32)cc1 (centres undefined) was read as MT stabilizer 12*, NPY-Y1 antag 7, b-catenin transl -1, NPY-Y1 PAM-ag -24, NPY2 pot ag 10 and NPY-Y2 antag 2.
